PglD inh = PglD (C. jejuni) enzyme inhibition; purified PglD enzyme, DTNB colorimetric CoA detection; inhibition, % at 12.5 µM; actives 0.098% (n = 360,000); in the data active = inhibition above about 16%, passing the limit was not always enough
DENV2 CPE = DENV2-induced cell death inhibition | DENV2-infected cells, cytopathic effect rescue, plate reader | CPE inhibition, % at 9.99 µM | actives 1.7% (n = 350,000) | AID 651640; in the data active = CPE inhibition above about 20%, passing the limit was not always enough; tested in BHK-21 cells
SIRT5 block = inhibitors of human sirtuin-5 desuccinylase; Q9NXA8; Purified SirT5, succinyl-peptide AMC, trypsin-coupled fluorescence; inhibition, % at 15 µM; actives 1.1% (n = 330,000); AID 652115; in the data active = inhibition above about 15%
Target sequence (Q9NXA8 whole entry, looked up): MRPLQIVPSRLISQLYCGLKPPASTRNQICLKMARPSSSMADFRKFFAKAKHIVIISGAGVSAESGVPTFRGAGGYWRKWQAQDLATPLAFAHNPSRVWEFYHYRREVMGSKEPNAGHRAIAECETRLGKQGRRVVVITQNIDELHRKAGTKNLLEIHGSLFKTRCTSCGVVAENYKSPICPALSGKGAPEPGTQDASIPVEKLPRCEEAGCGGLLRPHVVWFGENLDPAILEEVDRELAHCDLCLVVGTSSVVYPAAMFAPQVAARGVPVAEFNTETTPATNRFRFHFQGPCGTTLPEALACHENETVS
E-sel inducer = induces E-selectin expression in human endothelial cells | HUVEC E-selectin immunofluorescence imaging; normalized: neutral wells 0, TNF-alpha wells 100 | activation, % at 7.58 µM | actives 0.37% (n = 260,000);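 active = mean E-selectin-positive cell signal at least 10% of the positive control, reached in at least 60% of replicates, without over 20% cell loss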
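assay system = HUVEC, human umbilical vein endothelial cells | input = 3,000 HUVEC seeded per well | medium = EGM-2 growth medium on 0.1% gelatin-coated wells | dosing = one compound dose added by pin transfer | signal = immunofluorescence imaging | read-out basis = % PE-positive cells | control set = TNF-alpha, DMSO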
ERAP1 HTS inh = blocks human ERAP1 aminopeptidase activity. Q9NZ08. recombinant ERAP1, Leu-AMC fluorescence, 60 min. inhibition, % at 10.7 µM. actives 0.15% (n = 340,000). AID 652197;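 active = mean replicate inhibition of at least 30%, or all replicates individually reaching that 30% level; inactive = mean below 30% and not every replicate reaching it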
Hits are given with their value; . = inactive; ? = inconclusive; / = no result shown; ! = a repeat was not active. Shown are actives, neighbours in structure and some others; about 2.5% of the full set was active somewhere.

SMILES	PglD inh	DENV2 CPE	SIRT5 block	E-sel inducer	ERAP1 HTS inh
Cc1ccc(NC(=O)COC(=O)CCNS(=O)(=O)c2c(Cl)cccc2Cl)cc1	.	.	.	.	.
CCOc1ccc2nc(SCC(=O)NCc3ccc(OC)cc3)[nH]c2c1	.	.	27	.	.
COc1ccc2c3c(n(C)c2c1)[C@@H](CO)N(C(=O)C1CCCC1)CC31CCN(C(=O)Nc2cccc(F)c2)CC1	/	.	.	.	.
Cc1ccc(-c2nc3ccccc3c(=O)o2)cc1	.	.	16	/	.
COc1ccc(OCc2cc(C(=O)NCCN3CCCC(O)C3)no2)c(Cl)c1 (stereo not drawn)	.	.	.	.	.
Cc1ccc(/C(N)=N/OC(=O)Cc2cccc3ccccc23)cc1	/	.	.	.	.
C[C@H](CO)N1C[C@H](C)[C@H](CN(C)Cc2ccc(C(=O)O)cc2)Oc2c(NS(=O)(=O)c3ccccc3)cccc2C1=O	.	50	.	.	.
CO[C@H]1CN(C)C(=O)c2ccc(NC(=O)NC(C)C)cc2OC[C@H](C)NC[C@@H]1C	/	29.6	.	.	.
O=C1COCCOCCOCCOCC(=O)NCCN1	.	26.3	.	.	.
COc1ccc(-c2ccc(CN3C(C(C)C)C(=O)N(Cc4cn(CCC5OCCO5)nn4)CCS3(=O)=O)cc2)cc1OC (stereo not drawn)	.	.	.	.	.
COc1ccc(S(=O)(=O)N(C)C[C@@H]2Oc3ccc(NS(C)(=O)=O)cc3CC(=O)N([C@@H](C)CO)C[C@H]2C)cc1	.	47.8	.	/	.
Cc1ccc(S(=O)(=O)N(CC(=O)Nc2ccc(F)cc2)C(=O)N2CCN(C)CC2)cc1	.	.	.	.	.
c1ccc(CCn2nnc3ccccc32)cc1	/	.	20	/	.
Cn1cnc(Sc2ncnc3nc[nH]c23)c1[N+](=O)[O-]	.	.	.	/	41
O=C(N/C(=C\c1ccc([N+](=O)[O-])cc1)C(=O)N1CCCCC1)c1ccccc1	/	.	16	/	.
C=CC[C@H](CC(=O)N[C@H](CO)Cc1ccccc1)C(=O)N[C@H](COC(=O)[C@@H](CC=C)Cc1ccc(F)cc1)Cc1c[nH]c2ccccc12	.	/	/	/	/
COC(=O)c1c(N)[nH]c(C(=O)c2ccccc2)c1-c1ccc(Br)cc1	/	.	.	.	.
CNC(=O)C[C@@H]1CC[C@@H]2[C@H](COc3ccc(NC(=O)c4ccc(F)c(F)c4)cc3C(=O)N2C)O1	.	97	.	.	.
C[C@H]1CCCCO[C@H](CN(C)C(=O)Nc2ccc3c(c2)OCO3)[C@@H](C)CN([C@@H](C)CO)C(=O)c2cc(NS(=O)(=O)c3ccc(Cl)cc3)ccc2O1	.	51.8	.	.	.
Cc1noc(C)c1NC(=O)N(C)C[C@H]1OCc2cn(nn2)CCCC(=O)N([C@@H](C)CO)C[C@@H]1C	.	.	16!	.	.
COCC(=O)Nc1ccc2c(c1)OC[C@H](C)N(C(=O)CC1CC1)C[C@@H](C)[C@@H](OC)CN(C)C2=O	.	.	.	.	.
O=C(Nc1ccccc1)N1CCCCN2[C@@H](CO)[C@H](c3ccc(-c4ccccc4)cc3)[C@@H]2C1	.	.	.	.	.
COc1ccc(C(=O)N2c3ccccc3C=CC2C#N)cc1 (stereo not drawn)	/	?	.	91	.
Cc1c(C)c2cc(Cl)c(OCC(=O)NCCCN3CCCC3=O)cc2oc1=O	.	44	/	/	.
C[C@@H]1CN([C@H](C)CO)S(=O)(=O)c2ccc(-c3cccnc3)cc2O[C@@H]1CN(C)Cc1ccccn1	.	.	.	.	.
SMILES	PglD inh	DENV2 CPE	SIRT5 block	E-sel inducer	ERAP1 HTS inh
Cc1ccc(Nc2nc(NCCO)nc(N3CCCC3)n2)cc1	.	60	/	.	.
CO[C@@H]1CC[C@@H]2CCN(C)C(=O)[C@@H](C)[C@H](OC)CN(C)C(=O)c3cc(C#N)ccc3OC[C@@H]1O2	.	.	19	.	.
CC(C)CNC(=O)C1(C)CCCN1Cc1ccc(S(C)(=O)=O)cc1 (stereo not drawn)	.	.	.	.	.
C[C@@H]1CN([C@@H](C)CO)C(=O)CCCn2nncc2CO[C@@H]1CN(C)C(=O)c1ccc2ccn(C)c2c1	.	?	.	.	.
N#Cc1ccccc1COC(=O)CCCC1=NS(=O)(=O)c2ccccc2N1	.	.	32	.	.
CC(C)(C)C(=O)Nc1sc2c(c1C(=O)Nc1ccccn1)CCCC2	.	.	18	.	.
C[C@@H]1CN([C@@H](C)CO)C(=O)CCCn2cc(nn2)CO[C@@H]1CN(C)Cc1ccc(Oc2ccccc2)cc1	.	.	.	.	.
C=CC[C@@H](CC(=O)N[C@@H](CO)Cc1ccccc1)C(=O)N[C@@H](COC(=O)[C@@H](CC=C)Cc1ccc(F)cc1)Cc1c[nH]c2ccccc12	.	73	/	.	/
O=C(Cc1ccc(NC(=O)C2CCCN(C(=O)C3CCCCC3)C2)cc1)Nc1cccc(C(=O)N2CCCC2)c1 (stereo not drawn)	.	.	.	.	.
COc1ccc(Br)c2oc(SC)cc(=O)c12	.	82	/	.	/
CCCCCN(C(=O)CCC(=O)OCC(=O)c1ccc(C(C)(C)C)cc1)c1c(N)n(CCCC)c(=O)[nH]c1=O	/	.	.	.	.
Cc1ccc(S(=O)(=O)N(C)C[C@@H]2Oc3ccc(NC(=O)NC4CCCCC4)cc3C(=O)N([C@H](C)CO)C[C@@H]2C)cc1	.	28	.	.	.
COc1ccccc1Nc1nnc(SCC2CCCCO2)s1 (stereo not drawn)	/	.	.	/	.
CNC(=O)C[C@H]1CC[C@H]2[C@H](COc3ccc(NC(=O)c4ccc(F)c(F)c4)cc3C(=O)N2C)O1	.	?	.	.	.
CN1c2ccc(-c3cccc(C#N)c3)cc2[C@@H]2[C@@H](CCN2C(=O)Nc2cc(F)ccc2F)[C@@H]1CO	.	.	.	.	.
COc1ccc(C(O)P(=O)(OC(C)C)OC(C)C)cc1OC (stereo not drawn)	.	.	.	/	.
O=C(c1cnc2sccn2c1=O)N(Cc1ccccc1)c1ccccn1	.	.	.	/	.
COc1ccc(S(=O)(=O)Nc2cccc3c2O[C@H](CN(C)C(=O)Nc2c(C)noc2C)[C@@H](C)CN([C@H](C)CO)C3=O)cc1	.	.	.	41!	.
N#C[C@H]1[C@H](c2ccc(C#CC3CCCCC3)cc2)[C@@H](CO)N1C(=O)Cc1ccccn1	.	87	.	.	.
O=c1ccn([C@@H]2O[C@H](CO)[C@@H](O)[C@H]2O)c(=O)[nH]1	.	.	.	.	.
C[C@@H]1CCCCO[C@@H](CN(C)C(=O)Nc2cccc3ccccc23)[C@@H](C)CN([C@@H](C)CO)C(=O)c2cc(NC(=O)Nc3ccc(C(F)(F)F)cc3)ccc2O1	/	26	.	.	.
COCCNC(=O)C[C@@H]1CC[C@@H](NC(=O)NC2CCCCC2)[C@@H](CO)O1	.	.	.	.	.

Source: PubChem (Broad Institute)
